Reference: ChEMBL document CHEMBL2311304, “Design, synthesis and in vitro and in vivo antitumor activities of novel bivalent β-carbolines” (Eur J Med Chem, 2013)

Legend:
[1] = tested on: KB; experiment: Cytotoxicity against human epidermoid carcinoma of the nasopharynx KB cells assessed as reduction in optical density by MTT assay; type: functional, cell-based
In short: (§1)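 Cells were cultured in RPMI-1640 with 10% (v/v) fetal calf serum, 100 µg ml-1 penicillin and 100 µg ml-1 streptomycin at 37 °C in humidified 5% CO2. Compounds were dissolved in DMSO, with final DMSO at 2% (v/v) or lower. MTT staining was used, with three replicate wells per point. IC50 is the concentration giving a 50% drop in optical density versus untreated cells.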

[2] = tested on: A-375; experiment: Cytotoxicity against human malignant melanoma A375 cells assessed as reduction in optical density by MTT assay; type: functional, cell-based; in short: as §1
[3] = tested on: 769-P; experiment: Cytotoxicity against human renal carcinoma 769-P cells assessed as reduction in optical density by MTT assay; type: functional, cell-based; in short: as §1
[4] = tested on: SK-OV-3; experiment: Cytotoxicity against human ovary adenocarcinoma SKOV3 cells assessed as reduction in optical density by MTT assay; type: functional, cell-based; details: SK-OV-3, Female gonad; in short: as §1
[5] = tested on: BGC-823; experiment: Cytotoxicity against human gastric carcinoma BGC823 cells assessed as reduction in optical density by MTT assay; type: functional, cell-based; in short: as §1
[6] = tested on: Mus musculus; experiment: Toxicity in C57BL/6 mouse assessed as maximum weight loss at 40 mg/kg, ip; type: organism-based; parameters: dose 40 mg/kg, route intraperitoneal; details: in vivo
In short: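 Tumor-bearing mice, 10 females per group, were inoculated s.c. in the armpit with 2 × 10^6 viable tumor cells. Compound was given i.p. once daily for 7 consecutive days, starting 24 h after inoculation. […] Body weight was recorded every 3 days until sacrifice on day 21.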

[7] = tested on: Mus musculus; experiment: Toxicity in C57BL/6 mouse assessed as kidney damage at 1 to 500 mg/kg, ip for 14 days; type: organism-based; parameters: dose 1-500 mg/kg, route intraperitoneal; details: in vivo, 336 h
In short: (§2)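 Healthy C57BL/6 mice (9–12 weeks, 18–22 g) were fasted overnight with free access to water. Each received a single i.p. dose of 1.0–500 mg kg-1 in 0.5% CMC-Na, 10 mice per group (5 male, 5 female). Mice were watched continuously for 2 h, intermittently to 24 h, then occasionally to 14 days for tremor, twitch, jumping and supination. At day 14 they were killed and heart, liver and kidneys were examined macroscopically.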

[8] = tested on: Mus musculus; experiment: Toxicity in C57BL/6 mouse assessed as heart damage at 1 to 500 mg/kg, ip for 14 days; type: organism-based; parameters: dose 1-500 mg/kg, route intraperitoneal; details: in vivo, 336 h; in short: as §2
[9] = tested on: Mus musculus; experiment: Toxicity in C57BL/6 mouse assessed as liver damage at 1 to 500 mg/kg, ip for 14 days; type: organism-based; parameters: dose 1-500 mg/kg, route intraperitoneal; details: in vivo, 336 h; in short: as §2
[10] = tested on: Mus musculus; experiment: Neurotoxicity in C57BL/6 mouse at 1 to 500 mg/kg, ip for 14 days; type: toxicity, organism-based; parameters: dose 1-500 mg/kg, route intraperitoneal; details: in vivo, 336 h; in short: as §2
[11] = tested on: CT26; experiment: Antitumor activity in mouse CT26 colon cancer cells inoculated mouse assessed as tumor inhibition rate at one fifth of LD50 concentration once a day for consecutive 7 days by ip; type: functional; parameters: scale not given: the % may be the effect or the level left
In short: (§3)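 Each tumour line was first grown in mice for 7 days, then harvested. Viable cells (2 × 10^6 per mouse) were injected s.c. into the armpit. Dosing began 24 h later: i.p., about one fifth of LD50, daily for 7 days, 10 female mice per group. […] Body weight was recorded every 3 days. Tumours were excised and weighed on day 21 to give inhibition rate.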

[12] = Antitumor activity in mouse Lewis lung cancer cells inoculated mouse assessed as tumor inhibition rate at one fifth of LD50 concentration once a day for consecutive 7 days by ip; type: functional, Cancer cell lines; parameters: scale not given: the % may be the effect or the level left; in short: as §3

| SMILES | IC50 [1] [µM] | IC50 [2] [µM] | IC50 [3] [µM] | IC50 [4] [µM] | IC50 [5] [µM] | Activity [6] [%] | Activity [7] | Activity [8] | Activity [9] | Activity [10] | Activity [11] [%] | Activity [12] [%] |
| --- | --- | --- | --- | --- | --- | --- | --- | --- | --- | --- | --- | --- |
| Cc1nccc2c3cc(Br)ccc3n(CCCCCn3c4ccc(Br)cc4c4ccnc(C)c43)c12 | > 200 | > 200 | 4.3 | > 200 | > 200 | – | – | – | – | – | – | – |
| Brc1cccc2c3ccncc3n(CCCCCCn3c4cnccc4c4cccc(Br)c43)c12 | > 200 | > 200 | > 200 | > 200 | > 200 | – | – | – | – | – | – | – |
| Cc1nccc2c3ccccc3n(CCCn3c4ccccc4c4ccnc(C)c43)c12 | 160 | 69.5 | 145 | 26.4 | > 200 | – | – | – | – | – | – | – |
| c1cncc(-c2nccc3c4ccccc4n(CCCCn4c5ccccc5c5ccnc(-c6cccnc6)c54)c23)c1 | > 200 | 85.3 | > 200 | 36.8 | > 200 | – | – | – | – | – | – | – |
| CCOC(=O)c1cc2c3ccccc3n(CCCCCn3c4ccccc4c4cc(C(=O)OCC)nc(-c5cccnc5)c43)c2c(-c2cccnc2)n1 | 15.7 | 13 | 132 | > 200 | 24.1 | – | – | – | – | – | – | – |
| COc1ccc2c3ccnc(C)c3n(CCCCCCCn3c4cc(OC)ccc4c4ccnc(C)c43)c2c1 | 38.6 | 113 | 114 | 10.2 | 104 | – | – | – | – | – | – | – |
| COc1ccc2c3ccnc(C)c3n(CCCCCCn3c4cc(OC)ccc4c4ccnc(C)c43)c2c1 | 155 | 35.3 | > 200 | 11.7 | > 200 | – | – | – | – | – | – | – |
| c1ccc2c(c1)c1ccncc1n2CCCCCCCCn1c2ccccc2c2ccncc21 | > 200 | > 200 | > 200 | 33.5 | > 200 | – | – | – | – | – | – | – |
| CCCCOc1ccc2c3ccnc(C)c3n(CCCCn3c4cc(OCCCC)ccc4c4ccnc(C)c43)c2c1 | 6.8 | 3.8 | > 200 | 5.5 | 8.5 | – | – | – | – | – | – | – |
| Cc1nccc2c3ccccc3n(CCCCCn3c4ccccc4c4ccnc(C)c43)c12 | > 200 | > 200 | > 200 | 18.8 | > 200 | – | – | – | – | – | – | – |
| c1ccc2c(c1)c1ccncc1n2CCCCn1c2ccccc2c2ccncc21 | > 200 | > 200 | – | > 200 | 59.7 | 14.5 | Non-toxic | Non-toxic | Non-toxic | Non-toxic | 39.7 | 34.2 |
| Cc1nccc2c3ccc(OC(C)C)cc3n(CCCCCCCCCn3c4cc(OC(C)C)ccc4c4ccnc(C)c43)c12 | 112 | 43.3 | 40 | 101 | > 200 | – | – | – | – | – | – | – |
| CCOC(=O)c1cc2c3ccccc3n(CCCCCCn3c4ccccc4c4cc(C(=O)OCC)nc(-c5cccnc5)c43)c2c(-c2cccnc2)n1 | > 200 | > 200 | > 200 | 68.3 | > 200 | – | – | – | – | – | – | – |
| c1ccc2c(c1)c1ccnc(-c3ccsc3)c1n2CCCCCCCCn1c2ccccc2c2ccnc(-c3ccsc3)c21 | > 200 | 32.1 | > 200 | > 200 | > 200 | – | – | – | – | – | – | – |
| CC(C)c1nccc2c3ccccc3n(CCCCCCn3c4ccccc4c4ccnc(C(C)C)c43)c12 | > 200 | 53.5 | 18.5 | 31.8 | > 200 | – | – | – | – | – | – | – |
| CCOC(=O)c1cc2c3ccccc3n(CCCCCCn3c4ccccc4c4cc(C(=O)OCC)nc(-c5cc(OC)c(OC)c(OC)c5)c43)c2c(-c2cc(OC)c(OC)c(OC)c2)n1 | > 200 | > 200 | > 200 | > 200 | > 200 | – | – | – | – | – | – | – |
| COc1ccc2c3ccnc(C)c3n(CCCCCCCCn3c4cc(OC)ccc4c4ccnc(C)c43)c2c1 | 2.8 | 6.2 | 65.6 | 7.1 | 75.7 | – | – | – | – | – | – | – |
